# Test results as given in ChEMBL document CHEMBL1142995, “Probing the pharmacophore of ginkgolides as glycine receptor antagonists” (J Med Chem, 2007).
# Tests used:
# Type in all cases: cell-based
# [1] = target: T1, Glycine receptor subunit alpha-1 (Homo sapiens, UniProt P23415); experiment: Activity at human alpha-1-beta-GlyR expressed in HEK293 cells by FMP assay
# T1 sequence (P23415 whole entry): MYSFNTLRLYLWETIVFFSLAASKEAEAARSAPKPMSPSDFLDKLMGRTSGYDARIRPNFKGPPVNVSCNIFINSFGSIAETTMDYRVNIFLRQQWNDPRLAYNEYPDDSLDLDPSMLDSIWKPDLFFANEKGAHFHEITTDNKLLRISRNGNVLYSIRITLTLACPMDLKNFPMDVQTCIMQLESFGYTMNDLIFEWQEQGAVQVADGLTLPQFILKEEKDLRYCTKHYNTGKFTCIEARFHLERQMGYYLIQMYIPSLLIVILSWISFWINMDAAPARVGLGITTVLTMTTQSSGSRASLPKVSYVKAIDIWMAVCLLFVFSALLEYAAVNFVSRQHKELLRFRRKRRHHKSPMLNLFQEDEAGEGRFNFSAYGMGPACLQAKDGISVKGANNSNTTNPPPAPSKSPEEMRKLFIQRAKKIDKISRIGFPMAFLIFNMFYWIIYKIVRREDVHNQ
# In short: (§1)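 Stable HEK293 lines (α1: G418; α1β: G418 + hygromycin B; α2: hygromycin B) plated on poly-D-lysine 16-24 h. Loaded with FMP dye in HBSS/20 mM HEPES pH 7.4, antagonist present, 30 min at 37 °C. Fluorescence ex 530/em 560 nm read up to 1 min after glycine: 200 µM (α1, α1β) or 500 µM (α2). Duplicates, ≥3 experiments; IC50 from maximal responses.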
# [2] = target: T1, Glycine receptor subunit alpha-1; experiment: Activity at human alpha-1GlyR expressed in HEK293 cells by FMP assay; in short: as §1
# [3] = target: T2, Glycine receptor subunit alpha-2 (Homo sapiens, UniProt P23416); experiment: Activity at human alpha-2GlyR expressed in HEK293 cells by FMP assay; in short: as §1
# T2 sequence (P23416 whole entry): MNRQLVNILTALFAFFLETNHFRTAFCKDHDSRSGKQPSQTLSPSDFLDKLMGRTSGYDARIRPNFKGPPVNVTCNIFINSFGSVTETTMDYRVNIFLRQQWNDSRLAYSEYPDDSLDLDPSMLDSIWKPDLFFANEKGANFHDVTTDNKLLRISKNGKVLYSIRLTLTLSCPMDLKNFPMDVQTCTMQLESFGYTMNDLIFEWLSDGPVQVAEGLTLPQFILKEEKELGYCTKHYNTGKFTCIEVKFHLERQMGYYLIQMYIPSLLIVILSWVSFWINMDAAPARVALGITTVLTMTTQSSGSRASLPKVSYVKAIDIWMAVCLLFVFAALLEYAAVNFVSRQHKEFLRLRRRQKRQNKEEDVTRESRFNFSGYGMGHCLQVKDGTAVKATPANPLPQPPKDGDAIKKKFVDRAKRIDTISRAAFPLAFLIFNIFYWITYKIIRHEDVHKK
# [4] = target: T1, Glycine receptor subunit alpha-1; experiment: Activity at human alpha-1GlyR expressed in HEK293 cells assessed as inhibition of 300 uM glycine-induced current by whole-cell patch clamp experiment
# [5] = target: T1, Glycine receptor subunit alpha-1; experiment: Activity at human alpha-1GlyR expressed in HEK293 cells assessed as inhibition of 30 uM glycine-induced current by whole-cell patch clamp experiment
# In short: (§2)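 α1 GlyR-HEK293 cells, whole-cell patch clamp. Antagonist co-applied with 30 or 3000 µM glycine by gravity perfusion. Peak current normalised to that glycine concentration alone and fitted to Hill equation for IC50 and slope. Mean with 95% CI, 5 cells per glycine concentration.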
# [6] = target: T1, Glycine receptor subunit alpha-1; experiment: Activity at human alpha1GlyR expressed in HEK293 cells assessed as inhibition of 3000 uM glycine-induced current by whole-cell patch clamp experiment; in short: as §2
structure (smiles),measurement,setting,value
C[C@@H]1C(=O)O[C@H]2[C@H](O)[C@]34[C@@H]5OC(=O)[C@]3(O[C@@H]3OC(=O)[C@H](O)[C@@]34[C@H](C(C)(C)C)[C@H]5O)[C@@]12O [GINKGOLIDE C],IC50,[1],2400 nM
same,IC50,[2],4.7 µM
same,IC50,[3],8.2 µM
same,IC50,[4],1700 nM
same,IC50,[5],2400 nM
same,IC50,[6],5.9 µM
